ChEMBL document CHEMBL1156778, “Synthesis and structure-activity studies of biphenyl analogues of the tuberculosis drug (6S)-2-nitro-6-{[4-(trifluoromethoxy)benzyl]oxy}-6,7-dihydro-5H-imidazo[2,1-b][1,3]oxazine (PA-824)” (J Med Chem, 2010)
≈ marks a conversion by molar mass, not a printed value.

Test system: Mycobacterium tuberculosis
Test: Antitubercular activity against Mycobacterium tuberculosis H37Rv infected in BALB/c mouse assessed as ratio of lung CFU for compound to lung CFU for PA-824 at 100 mg/kg, po daily for 5 days a week for 3 weeks
Format: functional
Conditions: not given

SMILES | fold change (FC)
O=[N+]([O-])c1cn2c(n1)OC[C@@H](OCc1ccc(-c3ccc(Cl)c(OC(F)F)c3)cc1)C2 | 10
O=[N+]([O-])c1cn2c(n1)OC[C@@H](OCc1ccc(-c3ccc(C(F)(F)F)cc3Cl)cc1)C2 | 7.2
COc1cccc(F)c1-c1ccc(CO[C@@H]2COc3nc([N+](=O)[O-])cn3C2)cc1 | 0.07
O=[N+]([O-])c1cn2c(n1)OC[C@@H](OCc1ccc(-c3ccc(Cl)c(OC(F)(F)F)c3)cc1)C2 | 9.7
O=[N+]([O-])c1cn2c(n1)OC[C@@H](OCc1ccc(-c3ccc(OCCCN4CCOCC4)cc3)cc1)C2 | 0.05
O=[N+]([O-])c1cn2c(n1)OC[C@@H](OCc1ccc(-c3ccc(OC(F)(F)F)c(F)c3)cc1)C2 | 419
CC(=O)c1ccc(-c2ccc(CO[C@@H]3COc4nc([N+](=O)[O-])cn4C3)cc2)cc1 | <0.01
O=[N+]([O-])c1cn2c(n1)OC[C@@H](OCc1ccc(-c3cccc(OCc4ccccc4)c3)cc1)C2 | 0.66
O=[N+]([O-])c1cn2c(n1)OC[C@@H](OCc1ccc(OC(F)(F)F)cc1)C2 [PRETOMANID] | 1

Test system: Vero
Test: Cytotoxicity against african green monkey Vero cells after 72 hrs by MTS assay
Format: cell-based
Conditions: Chlorocebus sabaeus
Method in brief: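 VERO cells (CCL-81), 72 h exposure, tetrazolium dye read-out.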

SMILES | IC50 [µM]
NC(=O)c1cccc(-c2ccc(CO[C@@H]3COc4nc([N+](=O)[O-])cn4C3)cc2)c1 | > 125
O=[N+]([O-])c1cn2c(n1)OC[C@@H](OCc1ccccc1-c1cccc(OC(F)(F)F)c1)C2 | > 125
N#Cc1ccc(-c2ccccc2CO[C@@H]2COc3nc([N+](=O)[O-])cn3C2)cc1 | > 125
CC(=O)c1ccc(-c2ccccc2CO[C@@H]2COc3nc([N+](=O)[O-])cn3C2)cc1 | > 125
CN(C)CCOc1cccc(-c2ccc(CO[C@@H]3COc4nc([N+](=O)[O-])cn4C3)cc2)c1 | > 125
NC(=O)c1ccc(-c2ccc(CO[C@@H]3COc4nc([N+](=O)[O-])cn4C3)cc2)cc1 | > 125
O=[N+]([O-])c1cn2c(n1)OC[C@@H](OCc1ccc(-c3ccc(Cl)c(OC(F)F)c3)cc1)C2 | > 125
O=[N+]([O-])c1cn2c(n1)OC[C@@H](OCc1ccc(-c3ccc(C(F)(F)F)cc3Cl)cc1)C2 | > 125
COc1cccc(F)c1-c1ccc(CO[C@@H]2COc3nc([N+](=O)[O-])cn3C2)cc1 | > 125
O=[N+]([O-])c1cn2c(n1)OC[C@@H](OCc1ccc(-c3ccc(Cl)c(OC(F)(F)F)c3)cc1)C2 | > 125
O=[N+]([O-])c1cn2c(n1)OC[C@@H](OCc1ccc(-c3ccc(OCCCN4CCOCC4)cc3)cc1)C2 | > 125
O=[N+]([O-])c1cn2c(n1)OC[C@@H](OCc1ccc(-c3ccc(OC(F)(F)F)c(F)c3)cc1)C2 | > 125
CC(=O)c1ccc(-c2ccc(CO[C@@H]3COc4nc([N+](=O)[O-])cn4C3)cc2)cc1 | > 125
O=[N+]([O-])c1cn2c(n1)OC[C@@H](OCc1ccc(-c3cccc(OCc4ccccc4)c3)cc1)C2 | > 125
O=[N+]([O-])c1cn2c(n1)OC[C@@H](OCc1ccc(OC(F)(F)F)cc1)C2 [PRETOMANID] | > 125

Test system: not listed separately
Test: Metabolic stability in pooled human liver microsomes assessed as compound remaining after 1 hr by LC-MS-MS
Format: ADME, Microsome
Conditions: read-out: Stability
Method in brief: (§1)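 Test compound at 1 μM with pooled CD-1 mouse or human liver microsomes (0.5 mg/mL protein) and NADPH-regenerating system (3.3 mM MgCl2, 3.3 mM G6P, 0.4 U/mL G6PD, 1.3 mM NADP+) in 75 mM phosphate, pH 7.4, 0.5% DMSO, 37 °C. Stopped at 0 and 60 min with MeCN containing metoprolol internal standard. LC-MS/MS (ESI, SRM), duplicates. % remaining = 100 × mean peak-area ratio at 60 min / at 0 min.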

SMILES | remaining at 1 h [%]
O=[N+]([O-])c1cn2c(n1)OC[C@@H](OCc1ccc(-c3ccc(Cl)c(OC(F)F)c3)cc1)C2 | 83
O=[N+]([O-])c1cn2c(n1)OC[C@@H](OCc1ccc(-c3ccc(C(F)(F)F)cc3Cl)cc1)C2 | 92
COc1cccc(F)c1-c1ccc(CO[C@@H]2COc3nc([N+](=O)[O-])cn3C2)cc1 | 91
O=[N+]([O-])c1cn2c(n1)OC[C@@H](OCc1ccc(-c3ccc(Cl)c(OC(F)(F)F)c3)cc1)C2 | 95
O=[N+]([O-])c1cn2c(n1)OC[C@@H](OCc1ccc(-c3ccc(OCCCN4CCOCC4)cc3)cc1)C2 | 11
O=[N+]([O-])c1cn2c(n1)OC[C@@H](OCc1ccc(-c3ccc(OC(F)(F)F)c(F)c3)cc1)C2 | 93
CC(=O)c1ccc(-c2ccc(CO[C@@H]3COc4nc([N+](=O)[O-])cn4C3)cc2)cc1 | 36
O=[N+]([O-])c1cn2c(n1)OC[C@@H](OCc1ccc(-c3cccc(OCc4ccccc4)c3)cc1)C2 | 64
O=[N+]([O-])c1cn2c(n1)OC[C@@H](OCc1ccc(OC(F)(F)F)cc1)C2 [PRETOMANID] | 82

Test system: Mycobacterium tuberculosis
Test: Antitubercular activity against Mycobacterium tuberculosis H37Rv infected in BALB/c mouse measured per mouse at 100 mg/kg, po daily for 5 days a week for 3 weeks
Format: functional
Conditions: not given

SMILES | CFU
O=[N+]([O-])c1cn2c(n1)OC[C@@H](OCc1ccc(-c3ccc(Cl)c(OC(F)F)c3)cc1)C2 | 150
O=[N+]([O-])c1cn2c(n1)OC[C@@H](OCc1ccc(-c3ccc(C(F)(F)F)cc3Cl)cc1)C2 | 540
COc1cccc(F)c1-c1ccc(CO[C@@H]2COc3nc([N+](=O)[O-])cn3C2)cc1 | 1100000
O=[N+]([O-])c1cn2c(n1)OC[C@@H](OCc1ccc(-c3ccc(Cl)c(OC(F)(F)F)c3)cc1)C2 | 360
O=[N+]([O-])c1cn2c(n1)OC[C@@H](OCc1ccc(-c3ccc(OCCCN4CCOCC4)cc3)cc1)C2 | 310000
O=[N+]([O-])c1cn2c(n1)OC[C@@H](OCc1ccc(-c3ccc(OC(F)(F)F)c(F)c3)cc1)C2 | 4.3
CC(=O)c1ccc(-c2ccc(CO[C@@H]3COc4nc([N+](=O)[O-])cn4C3)cc2)cc1 | 110000
O=[N+]([O-])c1cn2c(n1)OC[C@@H](OCc1ccc(-c3cccc(OCc4ccccc4)c3)cc1)C2 | 120000

Test system: not listed separately
Test: Metabolic stability in pooled CD1 mouse liver microsomes assessed as compound remaining after 1 hr by LC-MS-MS
Format: ADME, Microsome
Conditions: read-out: Stability
Method in brief: as §1

SMILES | remaining at 1 h [%]
O=[N+]([O-])c1cn2c(n1)OC[C@@H](OCc1ccc(-c3ccc(Cl)c(OC(F)F)c3)cc1)C2 | 86
O=[N+]([O-])c1cn2c(n1)OC[C@@H](OCc1ccc(-c3ccc(C(F)(F)F)cc3Cl)cc1)C2 | 93
COc1cccc(F)c1-c1ccc(CO[C@@H]2COc3nc([N+](=O)[O-])cn3C2)cc1 | 0
O=[N+]([O-])c1cn2c(n1)OC[C@@H](OCc1ccc(-c3ccc(Cl)c(OC(F)(F)F)c3)cc1)C2 | 92
O=[N+]([O-])c1cn2c(n1)OC[C@@H](OCc1ccc(-c3ccc(OCCCN4CCOCC4)cc3)cc1)C2 | 14
O=[N+]([O-])c1cn2c(n1)OC[C@@H](OCc1ccc(-c3ccc(OC(F)(F)F)c(F)c3)cc1)C2 | 86
CC(=O)c1ccc(-c2ccc(CO[C@@H]3COc4nc([N+](=O)[O-])cn4C3)cc2)cc1 | 70
O=[N+]([O-])c1cn2c(n1)OC[C@@H](OCc1ccc(-c3cccc(OCc4ccccc4)c3)cc1)C2 | 50

Test system: Mycobacterium tuberculosis
Test: Antitubercular activity against Mycobacterium tuberculosis H37Rv in anaerobic condition after 7 days by low oxygen recovery assay
Format: functional
Conditions: 168 h

SMILES | MIC [µM]
NC(=O)c1cccc(-c2ccc(CO[C@@H]3COc4nc([N+](=O)[O-])cn4C3)cc2)c1 | 6.7 (≈ 2.64 µg/mL)
O=[N+]([O-])c1cn2c(n1)OC[C@@H](OCc1ccccc1-c1cccc(OC(F)(F)F)c1)C2 | 6.3 (≈ 2.74 µg/mL)
N#Cc1ccc(-c2ccccc2CO[C@@H]2COc3nc([N+](=O)[O-])cn3C2)cc1 | 19 (≈ 7.15 µg/mL)
CC(=O)c1ccc(-c2ccccc2CO[C@@H]2COc3nc([N+](=O)[O-])cn3C2)cc1 | 36 (≈ 14.2 µg/mL)
CN(C)CCOc1cccc(-c2ccc(CO[C@@H]3COc4nc([N+](=O)[O-])cn4C3)cc2)c1 | 18 (≈ 7.89 µg/mL)
NC(=O)c1ccc(-c2ccc(CO[C@@H]3COc4nc([N+](=O)[O-])cn4C3)cc2)cc1 | 15 (≈ 5.92 µg/mL)
O=[N+]([O-])c1cn2c(n1)OC[C@@H](OCc1ccc(-c3ccc(Cl)c(OC(F)F)c3)cc1)C2 | 1.1 (≈ 0.497 µg/mL)
O=[N+]([O-])c1cn2c(n1)OC[C@@H](OCc1ccc(-c3ccc(C(F)(F)F)cc3Cl)cc1)C2 | 1.4 (≈ 0.635 µg/mL)
COc1cccc(F)c1-c1ccc(CO[C@@H]2COc3nc([N+](=O)[O-])cn3C2)cc1 | 0.81 (≈ 0.323 µg/mL)
O=[N+]([O-])c1cn2c(n1)OC[C@@H](OCc1ccc(-c3ccc(Cl)c(OC(F)(F)F)c3)cc1)C2 | 0.95 (≈ 0.446 µg/mL)
O=[N+]([O-])c1cn2c(n1)OC[C@@H](OCc1ccc(-c3ccc(OCCCN4CCOCC4)cc3)cc1)C2 | 1 (≈ 0.495 µg/mL)
O=[N+]([O-])c1cn2c(n1)OC[C@@H](OCc1ccc(-c3ccc(OC(F)(F)F)c(F)c3)cc1)C2 | 0.34 (≈ 0.154 µg/mL)
CC(=O)c1ccc(-c2ccc(CO[C@@H]3COc4nc([N+](=O)[O-])cn4C3)cc2)cc1 | 0.73 (≈ 0.287 µg/mL)
O=[N+]([O-])c1cn2c(n1)OC[C@@H](OCc1ccc(-c3cccc(OCc4ccccc4)c3)cc1)C2 | 0.88 (≈ 0.403 µg/mL)
O=[N+]([O-])c1cn2c(n1)OC[C@@H](OCc1ccc(OC(F)(F)F)cc1)C2 [PRETOMANID] | 2.6 (≈ 0.934 µg/mL)

Test system: Mycobacterium tuberculosis
Test: Antitubercular activity against Mycobacterium tuberculosis H37Rv in aerobic condition after 7 days by microplate alamar blue assay
Format: functional
Conditions: 168 h
Method in brief: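 M. tuberculosis H37Rv, replicating culture; 8-day microplate assay with Alamar blue added on day 7 to read growth. […] Mean of at least two independent determinations ± SD.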

SMILES | MIC [µM]
NC(=O)c1cccc(-c2ccc(CO[C@@H]3COc4nc([N+](=O)[O-])cn4C3)cc2)c1 | 2.8 (≈ 1.1 µg/mL)
O=[N+]([O-])c1cn2c(n1)OC[C@@H](OCc1ccccc1-c1cccc(OC(F)(F)F)c1)C2 | 1.9 (≈ 0.827 µg/mL)
N#Cc1ccc(-c2ccccc2CO[C@@H]2COc3nc([N+](=O)[O-])cn3C2)cc1 | 8.4 (≈ 3.16 µg/mL)
CC(=O)c1ccc(-c2ccccc2CO[C@@H]2COc3nc([N+](=O)[O-])cn3C2)cc1 | 17 (≈ 6.69 µg/mL)
CN(C)CCOc1cccc(-c2ccc(CO[C@@H]3COc4nc([N+](=O)[O-])cn4C3)cc2)c1 | 1.5 (≈ 0.658 µg/mL)
NC(=O)c1ccc(-c2ccc(CO[C@@H]3COc4nc([N+](=O)[O-])cn4C3)cc2)cc1 | 2.1 (≈ 0.828 µg/mL)
O=[N+]([O-])c1cn2c(n1)OC[C@@H](OCc1ccc(-c3ccc(Cl)c(OC(F)F)c3)cc1)C2 | 0.03 (≈ 0.0136 µg/mL)
O=[N+]([O-])c1cn2c(n1)OC[C@@H](OCc1ccc(-c3ccc(C(F)(F)F)cc3Cl)cc1)C2 | 0.03 (≈ 0.0136 µg/mL)
COc1cccc(F)c1-c1ccc(CO[C@@H]2COc3nc([N+](=O)[O-])cn3C2)cc1 | 0.13 (≈ 0.0519 µg/mL)
O=[N+]([O-])c1cn2c(n1)OC[C@@H](OCc1ccc(-c3ccc(Cl)c(OC(F)(F)F)c3)cc1)C2 | 0.04 (≈ 0.0188 µg/mL)
O=[N+]([O-])c1cn2c(n1)OC[C@@H](OCc1ccc(-c3ccc(OCCCN4CCOCC4)cc3)cc1)C2 | 0.097 (≈ 0.048 µg/mL)
O=[N+]([O-])c1cn2c(n1)OC[C@@H](OCc1ccc(-c3ccc(OC(F)(F)F)c(F)c3)cc1)C2 | 0.03 (≈ 0.0136 µg/mL)
CC(=O)c1ccc(-c2ccc(CO[C@@H]3COc4nc([N+](=O)[O-])cn4C3)cc2)cc1 | 0.04 (≈ 0.0157 µg/mL)
O=[N+]([O-])c1cn2c(n1)OC[C@@H](OCc1ccc(-c3cccc(OCc4ccccc4)c3)cc1)C2 | 0.12 (≈ 0.0549 µg/mL)
O=[N+]([O-])c1cn2c(n1)OC[C@@H](OCc1ccc(OC(F)(F)F)cc1)C2 [PRETOMANID] | 0.5 (≈ 0.18 µg/mL)
